The list is not random: actives were taken first. Their share in the collection is about 0.96%.
T cell modulator: T cell immune modulation candidate. 2C CD8+ T cell-vesicle binding, flow cytometry; active compounds read low. response (vesicle binding), % at 7 µM. 0.068% of 330,000 active;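 active = response, share of CD8 T cells binding vesicles, and their 90th percentile fluorescence all below set limits, cut at about 80% in these data, passing the limit was not always enough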;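 note: values below 100% mean blocked vesicle binding to the CD8+ T cells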
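System: murine 2C transgenic CD8+ T lymphocytes; also added: QL9-loaded Drosophila micro-vesicles; times: binding 1.5 h at 37 °C; measured by: flow cytometry, PE anti-B7-1 (FL2) versus Alexa647 anti-CD8 (FL8), PFA-fixed; control set: Peptide-free naked vesicles (low) and QL9 vesicles with 0.7% DMSO vehicle (high)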
RPL19A-GFP yeast: alters RPL19A-GFP fluorescence in TOR pathway yeast screen; percent response vs DMSO, % at 10 µM; 0.3% of 330,000 active; S. cerevisiae RPL19A-GFP strain, flow cytometry, 3 h; active compounds read low;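 active = percent response vs DMSO below 50%; inconclusive = fewer than 70 events counted for the yeast strain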;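 note: median channel GFP fluorescence of the barcoded RPL19A-GFP strain; ratio of sample median GFP to plate DMSO average so 100% = DMSO; lower means less RPL19A-GFP as with rapamycin TOR inhibition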
AGP1-GFP MLPCN: modulators of TOR pathway AGP1-GFP in S. cerevisiae | S. cerevisiae AGP1-GFP multiplex flow cytometry, 3 h; GFP as percent of DMSO wells | GFP response vs DMSO, % at 10 µM | 0.02% of 320,000 active;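 active = GFP response relative to DMSO above a set limit, near screen average plus 3 SD, cut at about 150% in these data; inconclusive = fewer than 70 cells counted for the yeast strain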;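 note: median GFP channel fluorescence of the gated AGP1 strain per well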
MEP2-GFP yeast: yeast TOR pathway MEP2-GFP modulation. GFP response vs DMSO, % at 10 µM. S. cerevisiae MEP2-GFP strain, flow cytometry GFP, 3 h; 100% = DMSO control level. 0.51% of 330,000 active;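 active = GFP response versus DMSO above a set limit, roughly screen mean plus 3 SD, cut at about 180% in these data; inconclusive = fewer than 70 cells counted for a yeast strain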;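 note: median GFP fluorescence of the barcode-gated MEP2-GFP cells per well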
CIT2 TOR yeast: yeast TOR pathway CIT2-GFP modulation. S. cerevisiae CIT2-GFP strain, flow cytometry, 3 h; 100 means same as DMSO wells. GFP response vs DMSO, % at 10 µM. 0.065% of 320,000 active;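 active = GFP response relative to DMSO above a set limit, near the screen mean plus 3 SD, cut at about 150% in these data; inconclusive = Fewer than 70 cells measured for a yeast strain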;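 note: ratio of well median GFP fluorescence to mean of DMSO wells on the plate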
LAP4 TOR yeast: alters LAP4-GFP fluorescence in TOR pathway yeast screen | S. cerevisiae LAP4-GFP multiplex, flow cytometry GFP, 3 h; median GFP as percent of DMSO wells | GFP response vs DMSO, % at 10 µM | 0.34% of 320,000 active;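 active = GFP response vs DMSO above a set limit, about the screen mean plus 3 SD, cut at about 150% in these data; inconclusive = under 70 cell events counted for the yeast strain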
The depositor's hits bear a star; i = inactive; ? = inconclusive; · = not tested or not shown; [ ] = dose if it differs, or a comment.

SMILES	T cell modulator	RPL19A-GFP yeast	AGP1-GFP MLPCN	MEP2-GFP yeast	CIT2 TOR yeast	LAP4 TOR yeast
Cc1ccccc1C(=O)NNC(=O)c1cccn1C	277.8	108.4	104.9	105.9	94.3	100.4
CCNc1c([N+](=O)[O-])c(=O)n(CC)c2ccccc12	511.1	96.3	97.3	91.6	99.6	98.7
CCc1nnc(N/N=C/c2cc(Br)c(O)cc2O)n1N	169.0	104.5	101.0	109.9	108.5	95.0
COc1ccc(C(=O)NNC(=S)NC(=O)c2ccco2)cc1	307.1	105.9	105.3	99.9	92.9	118.6
Cc1ccc(C(=O)N/N=C\c2ccc([N+](=O)[O-])s2)cn1	394.1	49.5*[may fluoresce violet]	20.8	311.3*[may fluoresce violet]	?	74.5
COc1ccc(C2C3=C(CCCC3=O)N(CC(=O)O)C3=C2C(=O)CCC3)cc1Cl	246.0	45.9*	148.4	501.9*	130.1	126.2
O=C(N/N=C/c1ccccc1[N+](=O)[O-])c1ccc2c(c1)OCCO2	301.2	46.1*[may fluoresce violet]	33.1	430.0*[may fluoresce violet]	?	98.6
CCN(CC(=O)NC(=O)Nc1ccccc1F)Cc1ccccc1	189.4	94.9	105.9	97.2	98.4	105.7
O=c1cc(-c2c(F)c(F)c(F)c(F)c2F)oc2c(F)c(F)c(F)c(F)c12	210.5	94.2	104.0	103.0	114.5	176.8*
O=C(Nc1ccc2c(c1)OCO2)c1ccc([N+](=O)[O-])cc1[N+](=O)[O-]	232.9	65.2	22.7	220.4*[may fluoresce violet]	?	98.7
CC(C)(C)c1ccc(C(=O)Nc2ccccc2NC(=O)c2ccco2)cc1	211.3	93.3	95.5	94.4	94.9	87.7
COc1ccc(-c2[nH]ncc2N=Nc2ccccc2)cc1	347.9	101.4	80.2	103.6	89.2	151.2*
CN(C)c1cc(-c2ccc(Br)cc2)oc(=O)c1Cl	679.3	100.2	86.1	104.4	93.2	107.2
Cc1noc(NC(=O)c2ccc(Cl)cc2)c1Cl	967.0	40.6*[may fluoresce violet]	?	91.8	?	125.3
CC1CCN(c2ccc(-c3cccc(NC(=O)C(F)(F)F)c3)nn2)CC1	284.3	48.1*[may fluoresce violet]	?	522.0*[may fluoresce violet]	?	116.5
NS(=O)(=O)c1ccc(N2N=C(c3ccc(Br)cc3)CC2c2ccc(F)cc2)cc1 (configuration not stated)	199.0	37.3*[may fluoresce violet]	?	169.3	?	62.6
CSc1nc2ccc(S(=O)(=O)N3CCCC3)cc2s1	145.9	92.9	102.1	98.5	72.9	177.3*
O=C(N/N=C/c1ccccc1)c1ccco1	358.3	98.1	108.4	98.2	101.6	118.8
O=C(NC(=S)Nc1ccc2oc(-c3cccnc3)nc2c1)c1cccc(Cl)c1	216.3	52.1	·	226.5*[may fluoresce violet]	?	86.8
CCOc1ccc2noc3c2c1C(=O)c1ccccc1-3	703.9	92.2	103.2	163.1	121.2	246.9*
O=c1c(C=NCC2CCCO2)c(-c2ccccc2)[nH]n1-c1ccc([N+](=O)[O-])cc1 (configuration not stated)	132.8	34.9*[may fluoresce violet]	?	?	?	?
Cc1ccc(Nc2cc(C)nn2-c2nc(C)cc(=O)[nH]2)cc1	343.0	69.5	78.8	122.0	95.5	151.7*
Cc1cc(C)c(C(=O)N2CCCC(Nc3ccc(C)c(C)c3)C2)o1 (configuration not stated)	482.7	95.1	96.9	96.8	95.0	97.3
Cc1nc(Oc2ccccc2)c2oc3ccccc3c2n1	343.9	57.0	?	429.7*[may fluoresce violet]	?	111.7
CCCCc1ccc(NC(=O)Nc2cc(C)nn2C)cc1	397.7	100.5	97.6	104.2	93.2	100.4
SMILES	T cell modulator	RPL19A-GFP yeast	AGP1-GFP MLPCN	MEP2-GFP yeast	CIT2 TOR yeast	LAP4 TOR yeast
O=C(Nc1ccccc1NC(=O)c1ccco1)c1ccccc1	303.0	41.2*[may fluoresce violet]	?	495.1*[may fluoresce violet]	?	75.8
CCc1ccc2c(c1)/C(=N/N(C)C(=S)NC)C(=O)N2	224.1	95.2	100.7	105.6	90.1	103.9
O=C(c1ccc(-n2ccnc2)cc1)N1CCCC(CO)(Cc2cccc(Cl)c2)C1 (configuration not stated)	915.6	117.0	115.2	117.5	113.8	103.4
COc1ccccc1NC(=O)COC(=O)c1ccc([N+](=O)[O-])s1	226.3	20.6*[may fluoresce violet]	10.1	104.9	?	53.2
CC(=O)C1C(=O)c2c(cccc2[N+](=O)[O-])C1=Nc1ccc(S(N)(=O)=O)cc1 (configuration not stated)	247.3	105.0	101.3	112.0	109.7	99.2
O=C(Nc1ccccc1Cl)Oc1ccc(Cl)cc1Cl	27.2*	99.3	95.2	105.8	107.0	86.2
COc1ccc(CCC(=O)NC2CCCc3ccccc32)cc1OC (configuration not stated)	182.1	28.5*[may fluoresce violet]	?	236.1*[may fluoresce violet]	?	70.6
O=C1C(=O)N(CCCn2ccnc2)C(c2ccc([N+](=O)[O-])cc2)/C1=C(\O)c1ccc2c(c1)OCCO2 (configuration not stated)	0.0*	110.1	101.4	100.0	98.6	103.8
CC(Oc1ccc(Cl)cc1)C(=O)Nc1ccc(S(=O)(=O)N2CCOCC2)cc1 (configuration not stated)	281.3	58.4	25.8	275.4*[may fluoresce violet]	?	93.2
O=C(NCc1cccnc1)c1nc(-c2ccccc2)n(-c2ccccc2)n1	836.3	111.1	93.1	97.7	·	82.3
O=C(COC(=O)/C=C/c1cccc([N+](=O)[O-])c1)Nc1cccnc1Cl	674.7	109.7	105.9	110.1	102.9	121.5
COc1ccc(OC)c(Nc2nc(-c3cccc([N+](=O)[O-])c3)nc3ccccc23)c1	i	29.7*[may fluoresce violet]	24.9	183.9*[may fluoresce violet]	?	84.4
COc1ccc(C(=O)NC2CCN(CC(=O)NCc3ccccc3)CC2)cc1	187.5	60.5	62.8	505.5*[may fluoresce violet]	?	93.7
N#Cc1ccc(OCC(=O)Nc2ccc(N3CCCC3)cc2)cc1	250.3	92.5	90.3	98.1	90.1	92.1
O=[N+]([O-])c1cc(/C=N\Nc2ccccn2)ccc1Cl	332.0	105.7	98.1	102.8	95.6	80.0
CCOC(=O)c1ccccc1OC(=O)CS(=O)c1ccccc1[N+](=O)[O-] (configuration not stated)	158.0	93.8	92.1	93.3	85.1	98.3

Screening data from PubChem.
